ALR H2O2 inh – inhibitors of human ALR sulfhydryl oxidase, primary screen, biochemical, H2O2 detection, HRP-luminol luminescence, single point | FAD-linked sulfhydryl oxidase ALR (Homo sapiens), P55789 | purified ALR, DTT oxidation | inhibition, % (test concentration not listed) | 290,000 tested, 3.8% active;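 active means mean replicate inhibition above about 79%, with every replicate also reaching it, limit read from the data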
Target sequence (P55789 whole entry, looked up): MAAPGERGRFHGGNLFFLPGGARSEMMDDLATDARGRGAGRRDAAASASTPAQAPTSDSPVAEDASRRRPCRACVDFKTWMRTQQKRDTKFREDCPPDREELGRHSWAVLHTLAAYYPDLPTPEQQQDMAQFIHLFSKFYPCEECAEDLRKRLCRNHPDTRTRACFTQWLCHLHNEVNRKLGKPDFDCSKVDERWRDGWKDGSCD
UCH37 inh – inhibitors of human UCH37 deubiquitinase, primary screen, biochemical, Ub-AMC cleavage, fluorescence. purified proteasome/UCH37. AID 588478, 2011. Ubiquitin carboxyl-terminal hydrolase isozyme L5 (Homo sapiens), Q9Y5K5. 330,000 tested, 0.33% active. inhibition, % (concentration not given with the values);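 active means mean inhibition over replicate wells above about 20%, limit read from the data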;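 further: 0% = compound-free wells with enzyme and 100% = wells lacking proteasome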
Target sequence (Q9Y5K5 whole entry, looked up): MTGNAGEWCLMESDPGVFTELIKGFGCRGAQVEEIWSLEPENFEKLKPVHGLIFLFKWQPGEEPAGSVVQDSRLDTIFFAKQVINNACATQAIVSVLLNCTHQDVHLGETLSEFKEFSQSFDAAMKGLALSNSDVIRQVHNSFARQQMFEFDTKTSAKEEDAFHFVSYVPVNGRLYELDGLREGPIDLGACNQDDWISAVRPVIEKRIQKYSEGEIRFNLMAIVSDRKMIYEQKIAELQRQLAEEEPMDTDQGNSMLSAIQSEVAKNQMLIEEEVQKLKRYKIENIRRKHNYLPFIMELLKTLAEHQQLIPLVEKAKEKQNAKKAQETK
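System: Proteasome-associated human UCH37 deubiquitinase; Input: 0.15 nM proteasome in added enzyme buffer; Also added: Ub-AMC substrate from 1 µM stock; Incubation: 30 min compound-proteasome preincubation then 25 min substrate reaction, room temperature; Detection: fluorescence, ex 355 nm, em 460 nm; Read-out: % inhibition of Ub-AMC cleavage fluorescence; Benchmarks: no-proteasome and no-compound wells.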
NALP1 yeast inh – NALP1 inflammasome inhibitors in reconstituted yeast, colorimetric, S. cerevisiae, triplicate retest | S. cerevisiae NALP1/ASC/caspase-1 growth, X-gal OD620, 72 h | inhibition, % at 10 µM | 280,000 tested, 0.61% active; in the data active means inhibition mostly above about 24%, no sharp cut-off; inactive means mostly below about 32%
ATG4B inhibitor – ATG4B protease inhibitors, primary screen, biochemical, fluorescence, uHTS; ATG4B cleavage of LC3-PLA2, NBD-HPC fluorescence, 1 h; inhibition, % at 8.33 µM; 340,000 tested, 0.51% active; in the data active means inhibition above about 40%
NALP3 yeast inh – NALP3 inflammasome inhibitors in reconstituted yeast, primary screen, luminescence, uHTS; inhibition, % at 10 µM; Yeast reconstituted NLRP3/ASC/caspase-1, beta-gal luminescence, 24 h; AID 2825, 2010; 330,000 tested, 0.39% active;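 active means inhibition of 50% or more; inactive means inhibition below 50%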;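 further: plate controls were induced DMSO wells for no effect and uninduced yeast grown without galactose for full effect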
Calb FLC – C. albicans growth inhibition with fluconazole, primary screen, CaCi-2 strain, Alamar Blue fluorescence | AID 1979, 2009 | C. albicans CaCi-2 (fluconazole-resistant clinical isolate) + fluconazole, 48 h | 300,000 tested, 0.57% active | growth inhibition, % (no concentration beside the values);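 active means growth inhibition above about 58% in most replicates, limit read from the data, passing the limit was not always enough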;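 further: all wells also contain fluconazole at 8 µg/ml as a sub-toxic cotreatment; 0% = median of DMSO wells and 100% = median of geldanamycin control wells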
Numbers without * were called inactive; ? = inconclusive; . = no result given. Shown are actives, neighbours in structure and some others; about 4.8% of the full set was active somewhere.

SMILES	ALR H2O2 inh	UCH37 inh	NALP1 yeast inh	ATG4B inhibitor	NALP3 yeast inh	Calb FLC
COC(=O)c1cn(CCOc2ccccc2F)c2ccccc12	.	3	10	2	26	?
COC(=O)c1ccc(C)c(NC(=O)CSc2nc3[nH]c(=O)cc(O)c3s2)c1	2	2	.	0	9	.
COc1ccc(N2CCN(C(=O)CCNS(=O)(=O)c3ccccc3)CC2)cc1	98*	1	18	-10	-24	-4
CCCC(c1nnnn1C(C)(C)C)N1CCN(c2ccccc2)CC1 (centres undefined)	98*	6	2	-1	7	-1
COc1cccc(C=Nc2ccc(N3CCOCC3)cc2)c1O	99*	4	-4	5	13	17
CCOC(=O)Cc1csc(NC(=O)CSc2nnc(-c3ccncc3)o2)n1	25	1	-2	11	2	106*
CC(=NO)C(C)NC(=O)c1ccccc1 (centres undefined)	.	2	.	.	.	.
O=C(CCC(=O)N1CCCC(Nc2ccccc2)C1)c1ccc(F)cc1 (centres undefined)	99*	1	15	22	13	9
COC(=O)NN=Cc1cc(OC)c(O)c([N+](=O)[O-])c1	.	14	.	.	.	.
Cc1ccc(CSCC(=O)N2CCN(c3ccccc3)CC2)cc1	36	5	42	11	24	1
Cc1ccc(-c2nc(CSCC(=O)N3CCN(c4ccccn4)CC3)c(C)o2)cc1	99*	2	0	-6	4	2
COc1ccc(-n2c(CNC(=O)COc3ccc(Cl)cc3)n[nH]c2=S)cc1	88*	3	-13	5	25	5
Cc1cnc(NC(=O)CSC(=S)N2CCOCC2)s1	97*	3	28	-4	27	17
CC(=NO)C(=O)NCC1CCNCC1	.	4	.	.	.	.
Cn1c(=O)c2c(nc(CN3CCc4ccccc4C3)n2Cc2cccc(Cl)c2)n(C)c1=O	-5	23*	.	-20	-4	-2
O=C(NCCCn1ccnc1)/C(=C/c1ccc(Cl)cc1)NC(=O)c1ccccc1	-4	5	0	-4	17	-4
CCc1cc(CC)c(C=NNC(N)=O)c(CC)c1C=NNC(N)=O	.	3	.	.	.	.
CCOc1ccc(C(O)(CCC(C)C)C(CN2CCOCC2)c2ccccc2)cc1 (centres undefined)	-2	6	-8	-6	14	-1
C=CCNC(=O)/C(C#N)=C/c1c(C)nn(-c2ccccc2)c1Cl	96*	1	62	-6	34	?
COc1ccc(NC(=O)Cn2cnc3c(cnn3C(C)(C)C)c2=O)cc1OC	10	0	31*	-7	-7	-12
Cc1oc(-c2ccccc2F)nc1CS(=O)(=O)CC(=O)NCCCN1CCc2ccccc2C1	13	0	15	-9	3	-3
CN(c1ccccc1C(=O)N1CCN(c2ccccc2F)CC1)S(=O)(=O)c1ccccc1	-17	1	4	4	17	?
CCOC(=O)c1c(-c2ccc(OC)cc2)csc1N=CN(C)C	.	7	.	.	.	.
Cc1cccc(NC(=O)C(=O)NN=Cc2ccncc2)c1	.	1	.	.	.	.
CCn1c(SCC(=O)Nc2ccc(C(=O)OC)cc2)nc2cccnc21	-8	1	22	-1	26	-4
SMILES	ALR H2O2 inh	UCH37 inh	NALP1 yeast inh	ATG4B inhibitor	NALP3 yeast inh	Calb FLC
Nc1cc(C(F)(F)F)ccc1C(=O)O	97*	.	16	.	10	-3
O=S(=O)(c1cc(O)ccc1O)c1cccc2c(S(=O)(=O)c3cc(O)ccc3O)cccc12	93*	.	.	2	11	0
COc1cc(/C=N/NC(=O)CCN2CCCCC2)ccc1O	99*	.	5	2	0	-6
CN(CC(=O)Nc1ccc(N2CCOCC2)cc1)C(=O)COc1ccccc1F	78*	-1	3	5	10	-7
Cc1[nH]nc2c1C(=NO)CC(c1ccccc1)C2 (centres undefined)	.	1	.	.	.	.
CCOc1ccc(NC(=S)Nc2cccc3ccccc23)cc1	-21	-1	40*	-1	20	0
COc1cc(C(=O)NCC(c2cccnc2)N2CCN(c3ccccc3)CC2)cc(OC)c1OC (centres undefined)	99*	0	.	6	-2	2
Cc1ccc(/C=N/N=C/c2ccc(C)cc2)cc1	.	.	36	3	35	-7
Cc1ccc(/C=C2\SC(=S)N(CCCC(=O)Nc3ccccc3C(=O)O)C2=O)cc1	-1	6	0	-5	16	1
CCc1ccc(OCC(=O)N/N=C\c2ccco2)c([N+](=O)[O-])c1	96*	.	26	8	16	17
Cc1onc(-c2ccccc2Cl)c1C(=O)N1C=CC(C(F)(F)Cl)=NCC1	-1	6	-7	-11	33	-4
CC12CN3CC(C)(CN(C1)C3c1ccc(Br)cc1O)C2 (centres undefined)	99*	1	2	-2	8	8
Cc1ncc([N+](=O)[O-])n1CC(=O)NN=Cc1ccc(F)cc1	.	2	.	.	.	.
O=C(O)C1CSC(c2coc3ccccc3c2=O)N1 (centres undefined)	99*	-7	19	1	-3	0
CCn1cc(/C=N\NC(=O)c2ccc(F)cc2)cn1	98*	.	14	-2	-4	-28
COc1cc(/C=N/Nc2ccnc(=O)[nH]2)ccc1O	98*	.	-13	-1	-7	3
Clc1ccc(CSc2nc3ccncc3[nH]2)cc1	90*	5	-2	-5	16	1
O=C(O)c1cc([N+](=O)[O-])c(Sc2nc3ccccc3[nH]2)c([N+](=O)[O-])c1	85*	5	-2	-2	2	-4
O=C(Nc1cccnc1)c1cc(-c2ccc(Br)cc2)on1	3	3	34	-10	23	14
O=C1/C(=C/C=C/c2ccco2)SC(=S)N1c1ccc(O)cc1	27	5	.	30	36	2
O=C(N/N=C/c1ccncc1)c1ccncc1	.	.	.	-2	.	.
CC(=NNC(=O)c1ccc(Cn2cc(Br)cn2)o1)c1cccc(NC(=O)C(C)(C)C)c1	.	3	.	.	.	.
N#CC(=NNc1ccc(S(=O)(=O)N2CCCCCC2)cc1)C(N)=S	.	9	.	.	.	.
Cc1occc1C(=O)NCc1cccc(CNC(=O)c2ccoc2C)c1	.	2	5	10	-1	2
CCOC(=O)C1(CCC(C)=NNC(N)=O)CC(C)(C)OC1=O (centres undefined)	.	3	.	.	.	.
Cc1nn(CC(O)CN2c3ccccc3Sc3ccccc32)c(C)c1Br (centres undefined)	1	4	6	22	10	8
CC(C)Oc1ccccc1C=NNC(=O)C1CCCC1	.	5	.	.	.	.
COc1ccc(/C=N/Nc2ccc([N+](=O)[O-])cc2)cc1Cn1cc([N+](=O)[O-])cn1	5	.	12	0	21	-12
CC(C)C(=O)Nc1ccc2c(c1)nc1n2CCSC1	99*	1	13	-6	-4	11
CC(=O)c1ccc(NC(=S)NNC(=O)NC2CCCCC2)cc1	94*	3	-11	-10	1	?
